Measured values: ChEMBL document CHEMBL1671840, “Design, Synthesis, and Preclinical Characterization of the Selective Androgen Receptor Modulator (SARM) RAD140” (ACS Med Chem Lett, 2011)
Activity calls are given as the source filed them. No cut-off for these calls is given here.

Legend:
Cynomolgus monkey [1] = assay: Androgenic activity in cynomolgus monkey assessed as effect on lean tissue weight at up to 1 mg/kg, po qd for 28 days measured after 24 hrs of last post dose; format: functional, organism-based; set-up: dose 1 mg/kg; conditions: Macaca fascicularis
Outline: (§1)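 Monkeys, 3 per group, dosed orally at 0.01, 0.1 or 1 mg/kg for 28 days. DEXA scans on day -2 and day 29 gave fat and lean tissue mass. Mean change per group, with SD.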

[2] = Half life in monkey microsomes; format: ADME, Macaca mulatta, Microsome; conditions: rhesus monkey
Rattus norvegicus [3] = assay: Androgenic activity in castrated immature rat assessed as increase of levator ani bulbocavernosus muscle weight at 0.3 mg/kg, po qd for 11 days; format: functional, organism-based; set-up: dose 0.3 mg/kg; conditions: Muscle tissue
Cynomolgus monkey [4] = assay: Androgenic activity in cynomolgus monkey assessed as increase of body weight at 0.1 mg/kg, po qd for 28 days; format: functional, Macaca fascicularis
Outline: (§2)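 Monkeys in groups of 3, grouped from day -21 and weighed at each time point. Oral dosing at 0.01, 0.1 or 1 mg/kg for 28 days, then 21 days off-dose. Each animal's weight change over the pre-dose weeks served as baseline; baseline-subtracted change from day -1 to day 29 was tested statistically.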

Rattus norvegicus [5] = assay: Androgenic activity in young intact rat assessed as increase of levator ani bulbocavernosus muscle weight at 0.5 mg/kg, sc qd for 11 days; format: functional, organism-based; set-up: dose 0.5 mg/kg; conditions: Muscle tissue
[6] = Oral bioavailability in monkey; format: ADME, organism-based, Macaca mulatta; conditions: rhesus monkey, in vivo
Progesterone receptor = target: T1, Progesterone receptor (Homo sapiens, UniProt P06401); assay: Binding affinity to progesterone receptor
T1 sequence (P06401 whole entry): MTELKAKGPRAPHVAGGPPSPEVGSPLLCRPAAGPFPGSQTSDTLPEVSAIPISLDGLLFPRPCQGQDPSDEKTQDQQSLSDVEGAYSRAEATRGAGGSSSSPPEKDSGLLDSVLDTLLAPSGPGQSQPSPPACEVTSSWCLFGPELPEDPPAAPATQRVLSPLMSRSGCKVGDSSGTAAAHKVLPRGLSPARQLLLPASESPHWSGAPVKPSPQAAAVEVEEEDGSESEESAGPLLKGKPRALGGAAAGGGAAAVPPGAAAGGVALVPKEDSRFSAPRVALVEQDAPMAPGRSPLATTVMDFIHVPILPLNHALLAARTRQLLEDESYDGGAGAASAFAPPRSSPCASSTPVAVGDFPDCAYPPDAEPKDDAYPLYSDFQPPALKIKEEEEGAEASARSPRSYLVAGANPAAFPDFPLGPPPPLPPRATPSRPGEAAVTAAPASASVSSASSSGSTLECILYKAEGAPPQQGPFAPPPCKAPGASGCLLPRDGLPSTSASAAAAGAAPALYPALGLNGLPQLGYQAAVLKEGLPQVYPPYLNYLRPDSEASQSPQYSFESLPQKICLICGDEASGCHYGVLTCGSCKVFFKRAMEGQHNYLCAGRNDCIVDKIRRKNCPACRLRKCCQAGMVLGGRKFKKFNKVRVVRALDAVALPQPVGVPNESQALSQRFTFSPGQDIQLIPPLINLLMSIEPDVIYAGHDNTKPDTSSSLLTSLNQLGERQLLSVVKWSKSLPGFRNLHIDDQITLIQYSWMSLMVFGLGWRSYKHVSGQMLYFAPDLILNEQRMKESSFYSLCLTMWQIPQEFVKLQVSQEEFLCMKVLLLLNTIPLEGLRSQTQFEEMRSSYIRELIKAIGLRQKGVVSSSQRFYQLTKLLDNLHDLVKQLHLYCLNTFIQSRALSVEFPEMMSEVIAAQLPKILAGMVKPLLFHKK

Rattus norvegicus [7] = assay: Androgenic activity in young intact rat assessed as increase of prostate weight at 0.5 mg/kg, sc qd for 11 days; format: functional, organism-based; set-up: dose 0.5 mg/kg; conditions: Prostate gland
Cynomolgus monkey [8] = assay: Androgenic activity in cynomolgus monkey assessed as increase of body weight at 1 mg/kg, po qd for 28 days; format: functional, organism-based; set-up: dose 1 mg/kg; conditions: Macaca fascicularis; outline: as §2
[9] = Half life in rat microsomes; format: ADME, Microsome
Cynomolgus monkey [10] = assay: Androgenic activity in cynomolgus monkey assessed as effect on fat mass at up to 1 mg/kg, po qd for 28 days measured after 24 hrs of last post dose; format: functional, organism-based; set-up: dose 1 mg/kg; conditions: Macaca fascicularis; outline: as §1
Androgen receptor = target: T2, Androgen receptor (Homo sapiens, UniProt P10275); assay: Displacement of fluorescent-tagged R1881 from androgen receptor after 4 hrs by fluorometric assay
T2 sequence (P10275 whole entry): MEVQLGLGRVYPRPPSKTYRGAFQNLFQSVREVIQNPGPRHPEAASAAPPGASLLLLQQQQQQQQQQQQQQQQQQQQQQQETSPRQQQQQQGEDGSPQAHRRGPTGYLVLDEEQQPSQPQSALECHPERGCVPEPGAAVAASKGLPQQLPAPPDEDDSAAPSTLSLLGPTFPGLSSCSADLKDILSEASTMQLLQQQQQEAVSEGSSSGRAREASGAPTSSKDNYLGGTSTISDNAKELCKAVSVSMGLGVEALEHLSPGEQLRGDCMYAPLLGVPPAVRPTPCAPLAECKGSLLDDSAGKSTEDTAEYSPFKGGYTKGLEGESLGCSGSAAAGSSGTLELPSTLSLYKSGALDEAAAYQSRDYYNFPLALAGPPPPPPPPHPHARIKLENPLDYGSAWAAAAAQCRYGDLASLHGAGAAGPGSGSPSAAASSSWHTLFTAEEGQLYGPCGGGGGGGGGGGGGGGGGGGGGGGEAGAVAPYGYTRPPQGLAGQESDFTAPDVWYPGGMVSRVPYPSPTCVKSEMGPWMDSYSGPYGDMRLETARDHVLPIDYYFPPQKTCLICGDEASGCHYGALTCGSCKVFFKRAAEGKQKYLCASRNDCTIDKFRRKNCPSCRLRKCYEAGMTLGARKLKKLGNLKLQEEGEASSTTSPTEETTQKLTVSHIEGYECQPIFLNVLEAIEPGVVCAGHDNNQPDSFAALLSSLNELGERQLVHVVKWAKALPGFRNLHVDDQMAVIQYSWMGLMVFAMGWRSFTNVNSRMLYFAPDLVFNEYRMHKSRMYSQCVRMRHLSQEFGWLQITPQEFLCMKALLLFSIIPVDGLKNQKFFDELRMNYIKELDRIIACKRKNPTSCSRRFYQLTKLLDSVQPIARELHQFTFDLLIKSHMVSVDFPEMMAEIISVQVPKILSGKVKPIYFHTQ

Rattus norvegicus [11] = assay: Androgenic activity in castrated immature rat assessed as increase of levator ani bulbocavernosus muscle weight at 0.03 mg/kg, po qd for 11 days; format: functional, organism-based; set-up: dose 0.03 mg/kg; conditions: Muscle tissue
[12] = Half life in human microsomes; format: ADME, Microsome
Rattus norvegicus [13] = assay: Androgenic activity in young intact rat assessed as increase of prostate weight at 30 mg/kg, po qd for 11 days; format: functional, organism-based; set-up: dose 30 mg/kg; conditions: Prostate gland
[14] = Oral bioavailability in rat; format: ADME, organism-based; conditions: in vivo
Rattus norvegicus [15] = assay: Androgenic activity in young intact rat assessed as increase of levator ani bulbocavernosus muscle weight at 0.3 mg/kg, po qd for 11 days; format: functional, organism-based; set-up: dose 0.3 mg/kg; conditions: Muscle tissue
Rattus norvegicus [16] = assay: Androgenic activity in young intact rat assessed as increase of levator ani bulbocavernosus muscle weight at 0.1 mg/kg, po qd for 11 days; format: functional, organism-based; set-up: dose 0.1 mg/kg; conditions: Muscle tissue

For Cc1c(N[C@@H](c2nnc(-c3ccc(C#N)cc3)o2)[C@H](C)O)ccc(C#N)c1Cl [RAD-140], the Activity (Cynomolgus monkey [1]) was “inactive”, the half-life [2] was over 2 h and the Activity (Rattus norvegicus [3]) was “Active”. The Activity (Cynomolgus monkey [4]) was 10%, the Activity (Rattus norvegicus [5]) was “Active” and the bioavailability [6] was 65%. The IC50 (Progesterone receptor) was 750 nM, the Activity (Rattus norvegicus [7]) was “Active” and the Activity (Cynomolgus monkey [8]) was “Active”. For the same compound, the half-life [9] was over 2 h, the Activity (Cynomolgus monkey [10]) was “inactive” and the Ki (Androgen receptor) was 7 nM. The Activity (Rattus norvegicus [11]) was “Active”, the half-life [12] was over 2 h and the Activity (Rattus norvegicus [13]) was “inactive”. For the same compound, the bioavailability [14] was 27%, the Activity (Rattus norvegicus [15]) was “Active” and the Activity (Rattus norvegicus [16]) was “Active”.

Cc1c(N[C@@H](c2nnc(-c3ccccc3)o2)[C@H](C)O)ccc(C#N)c1Cl showed a bioavailability [14] of under 5%.
